# Where a SMILES comes first, the peptide text is derived from it. The star is where a group is joined. AMC = Cc1cc(=O)oc2cc(N*)ccc12; Boc = CC(C)(C)OC(=O)*
# Columns and labels:
# PmC11 [1] = assay: E64 inhibition of PmC11 proteolytic activity; format: biochemical, Parabacteroides merdae; conditions: 4-fold excess of E64; Figure S5B
# clostripain = conditions: rather than covalently modifying the catalytic cysteine; ref [38],[39]; cited from earlier work
# PmC11 [2] = assay: Michaelis-Menten kinetics of fluorogenic AMC substrate hydrolysis; format: biochemical, Parabacteroides merdae; conditions: 25 nM PmC11; PBS (pH 7.4), 5 mM DTT, 0.1 mM EDTA, 1 mM CaCl2, 0.1% CHAPS; 25 °C
# Method in brief: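 Recombinant His6-tagged WT PmC11 was expressed in E. coli, self-matured, and purified by Ni-NTA and anion exchange. Reactions were started by adding Ac-VLTK-AMC at 400 pM to 400 μM. Fluorescence (excitation 355 nm, emission 460 nm) was read every 20 s for 25 min. KM and kcat were obtained by Michaelis-Menten fitting of hydrolysis rates.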
# PmC11 [3] = molecular target: PmC11 (Parabacteroides merdae, UniProt A0A9Q4WVB1); format: biochemical
# Method in brief: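 Recombinant His6-tagged WT PmC11 was expressed in E. coli BL21DE3pLysS, self-matured during expression, and purified by Ni-NTA then anion exchange. Test compound was applied at decreasing amounts from 5 μM to 10 nM during the 30 min preincubation. IC50 was derived from the rate of substrate hydrolysis measured after substrate addition.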
# PmC11 [4] = conditions: ref [16]; cited from earlier work
compound,measurement,setting,value
"CC(C)C[C@H](NC(=O)[C@H]1O[C@@H]1C(=O)O)C(=O)NCCCCN=C(N)N (relative stereo) [E64, L-trans-Epoxysuccinyl-leucylamido(4-guanidino)butane]",loss of proteolytic activity,PmC11 [1],30%
same,manner of clostripain inhibition (in words),clostripain,reversible competitive
CC(=O)N[C@H](C(=O)N[C@@H](CC(C)C)C(=O)N[C@H](C(=O)N[C@@H](CCCCN)C(=O)Nc1ccc2c(C)cc(=O)oc2c1)[C@@H](C)O)C(C)C [Ac-VLTK-AMC] (Ac-VLTK-{AMC}),kcat/KM (catalytic efficiency),PmC11 [2],1.6 x 10^5 s^−1M^−1
"CC(=O)N[C@H](C(=O)N[C@@H](CC(C)C)C(=O)N[C@H](C(=O)N[C@@H](CCCCN)C(=O)COC(=O)c1c(C)cccc1C)[C@@H](C)O)C(C)C [Ac-VLTK-AOMK, acetyl-Val-Leu-Thr-Lys acyloxymethyl ketone (2,6-dimethylbenzoic acid-derived acyloxy leaving group)]",IC50,PmC11 [3],< 25 nM
Cc1cc(=O)oc2cc(NC(=O)C(CCCN=C(N)N)NC(=O)c3ccccc3)ccc12.Cl (stereo not shown) [Bz-Arg-AMC],hydrolysis by PmC11 (in words),PmC11 [4],hydrolyze
Boc-Val-Leu-Lys-{AMC},hydrolysis by PmC11 (in words),PmC11 [4],hydrolyze
Z-Gly-Gly-Arg-AMC,hydrolysis by PmC11 (in words),PmC11 [4],hydrolyze
